Assay results: ChEMBL document CHEMBL1681731, “Synthesis, in vitro anti-inflammatory and cytotoxic evaluation, and mechanism of action studies of 1-benzoyl-β-carboline and 1-benzoyl-3-carboxy-β-carboline derivatives” (Bioorg Med Chem, 2011)
Activity calls are given as the source filed them. No cut-off for these calls is given here.

What was measured:
[1] = Cytotoxicity against mouse […] cells by MTT assay; assay type: functional
Summary of the method: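 Viability of RAW 264.7 cells taken as mitochondrial reduction of MTT to formazan. Formazan read at OD550.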

DU-145 = assay: Cytotoxicity activity against human DU145 cells assessed as growth inhibition at 10 ug/ml after 72 hrs sulforhodamine B assay; assay type: functional; conditions: DU-145, 72 h
Summary of the method: (§1)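 Cells kept in RPMI-1640/10% FBS with antibiotics at 37 °C, 5% CO2. Trypsinized cells seeded and given compound from DMSO-diluted stock. Incubated 72 h, then fixed with 10% TCA. Stained 10 min with 0.4% sulforhodamine B in 1% HOAc, washed, dye dissolved in 10 mM Trizma. A515 read; growth relative to net protein increase of controls.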

KB = assay: Cytotoxicity activity against human KB cells assessed as growth inhibition at 10 ug/ml after 72 hrs sulforhodamine B assay; assay type: functional; summary of the method: as §1
[2] = Antiinflammatory activity against mouse […] cells assessed as inhibition of lipopolysaccharide/interferon-gamma induced nitric oxide production; assay type: functional, cell-based
Summary of the method: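 RAW 264.7 cells in DMEM/10% FCS, passages 9–20. Nitrite induced by LPS (1 µg/mL) plus IFN-γ (50 U/mL) for 18 h with or without compound. Griess reagent (1% sulfanilamide, 0.1% naphthylenediamine in 5% H3PO4) read at OD550. EC50 calculated.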

RAW264.7 [3] = assay: Antiinflammatory activity against mouse RAW264.7 cells assessed as reduction of lipopolysaccharide/interferon-gamma induced PGE2 production at 10 uM after 18 hrs; assay type: functional; conditions: RAW264.7, 18 h
Summary of the method: (§2)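 RAW 264.7 macrophages (passages 9–20) stimulated with LPS/IFN-γ; compound tested at 1, 3 and 10 µM. Supernatant PGE2 measured by competitive EIA: anti-PGE2 antibody plus peroxidase-PGE2 tracer, 1 h RT; TMB/H2O2 30 min; H2SO4 stop; A450. Results given as % inhibition.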

[4] = Antiinflammatory activity against human neutrophil assessed as inhibition of N-formyl-l-methionyl phenylalanine/cytochalasin B-induced superoxide anion generation by spectrophotometry; assay type: functional, cell-based
Summary of the method: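 Ferricytochrome c (0.5 mg/mL) reduction, SOD-inhibitable, with 1 mM Ca2+. Neutrophils (6 × 10^5 cells/mL) equilibrated 2 min at 37 °C, then drug or 0.1% DMSO for 5 min. Cytochalasin B 1 µg/mL preincubation, then 100 nM FMLP for 3 min. A550 monitored continuously with stirring. IC50 computed; mean ± SEM, n = 3.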

RAW264.7 [5] = assay: Antiinflammatory activity against mouse RAW264.7 cells assessed as reduction of lipopolysaccharide/interferon-gamma induced PGE2 production at 1 uM by EIA; assay type: functional; summary of the method: as §2
[6] = Antiinflammatory activity against human neutrophil assessed as inhibition of N-formyl-l-methionyl phenylalanine/cytochalasin B-induced elastase release; assay type: functional, cell-based
Summary of the method: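 Neutrophils (6 × 10^5/mL) supplemented with 100 µM MeO-Suc-Ala-Ala-Pro-Val-p-nitroanilide, equilibrated 2 min at 37 °C, then given drug or 0.1% DMSO vehicle for 5 min. Activated with 100 nM FMLP plus 0.5 µg/mL cytochalasin B. Absorbance at 405 nm followed continuously. Release expressed as percent of drug-free activated control. IC50 computed; mean ± SEM, n = 3.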

[7] = Cytotoxicity activity against human KBVIN cells assessed as growth inhibition at 10 ug/ml after 72 hrs sulforhodamine B assay; assay type: functional; summary of the method: as §1
RAW264.7 [8] = assay: Antiinflammatory activity against mouse RAW264.7 cells assessed as reduction of lipopolysaccharide/interferon-gamma induced PGE2 production at 3 uM after 18 hrs; assay type: functional; conditions: RAW264.7, 18 h; summary of the method: as §2
[9] = Therapeutic index, ratio of CC50 for mouse […] cells to EC50 for inhibition of lipopolysaccharide/interferon-gamma induced nitric oxide production in mouse […] cells; assay type: cell-based; conditions: read-out: TI
A549 = assay: Cytotoxicity activity against human A549 cells assessed as growth inhibition at 10 ug/ml after 72 hrs sulforhodamine B assay; assay type: functional; conditions: A549, 72 h; summary of the method: as §1
[10] = test system: Radical scavenging activity; assay: Antioxidant activity assessed as residual DPPH radical scavenging activity; assay type: functional

SMILES | CC50 [1] | GI50 (DU-145) | GI50 (KB) | EC50 ([2]; Mus musculus, read-out: EC50) | inhibition at 10 µM (RAW264.7 [3]) | IC50 [4] | inhibition at 1 µM (RAW264.7 [5]) | IC50 [6] | GI50 [7] | inhibition at 3 µM (RAW264.7 [8]) | selectivity ratio [9] | GI50 (A549) | Activity [10] | EC50 [2]
O=C(c1ccccc1)c1nccc2c1[nH]c1ccccc12 | 131 µM | > 40 µM | > 40 µM | 2.67 µM | 82% | > 30 µM | 0% | > 30 µM | > 40 µM | 39% | 49 | > 40 µM |  | 
O=C(O)c1cc2c([nH]c3ccccc32)c(C(=O)c2ccc(Br)cc2)n1 | 10.7 µM | > 40 µM | > 40 µM | 0.53 µM |  | 2.28 µM | 98% | 1.99 µM | > 40 µM | 100% | 20 | > 40 µM | inactive | 
Cc1ccccc1C(=O)c1nccc2c1[nH]c1ccccc12 |  | > 40 µM | > 40 µM | 2.12 µM | 82% | > 30 µM | 0% | > 30 µM | > 40 µM | 44% | > 2000 | > 40 µM |  | 
COc1ccc(C(=O)c2nc(C(=O)O)cc3c2[nH]c2ccccc23)cc1 | 43.1 µM | > 40 µM | > 40 µM | 0.23 µM |  | 16.1 µM | 28% | 10.4 µM | > 40 µM | 98% | 187 | > 40 µM | inactive | 
COc1ccc2c(c1)c(CC(=O)O)c(C)n2C(=O)c1ccc(Cl)cc1 [INDOMETHACIN] |  |  |  |  |  | 38.3 µM |  | 32 µM |  |  |  |  |  | 
CC(O)c1nccc2c1[nH]c1ccccc12 (stereo not given) | 0.28 µM | > 40 µM | > 40 µM |  | 0% | 9.4 µM | 0% | > 30 µM | > 40 µM | 0% |  | > 40 µM |  | Not Active
CC(=O)c1nc(C(N)=O)cc2c1[nH]c1ccccc12 [STELLARINES A] | 19.8 µM | > 40 µM | > 40 µM | 0.92 µM | 90% | 14.5 µM | 0% | 5.82 µM | > 40 µM | 90% | 21 | > 40 µM |  | 
Cc1ccc(C(=O)c2nccc3c2[nH]c2ccccc23)cc1 | 52.8 µM | > 40 µM | > 40 µM | 1.26 µM | 100% | > 30 µM | 25% | > 30 µM | > 40 µM | 99% | 42 | > 40 µM |  | 
COc1ccccc1C(=O)c1nc(C(=O)O)cc2c1[nH]c1ccccc12 |  |  |  |  |  |  |  |  |  |  |  |  | inactive | 
OC(c1ccc(Br)cc1)c1nccc2c1[nH]c1ccccc12 (stereo not given) | 70.1 µM | 13.3 µM | 15.9 µM | 0.74 µM | 34% | 8.84 µM | 0% | 14.2 µM | 14.5 µM | 21% | 95 | 19 µM |  | 
O=C(c1cccc([N+](=O)[O-])c1)c1nccc2c1[nH]c1ccccc12 | 21.6 µM | > 40 µM | > 40 µM | 1.06 µM | 96% | 16.6 µM | 0% |  | > 40 µM | 95% | 20 | > 40 µM |  | 
COc1ccc(C(O)c2nccc3c2[nH]c2ccccc23)cc1 (stereo not given) | 1590 µM |  |  | 2.08 µM | 19% |  | 0% |  |  | 0% | 764 |  |  | 
O=C(O)c1cc2c([nH]c3ccccc32)c(C(=O)c2cccc([N+](=O)[O-])c2)n1 |  |  |  |  |  |  |  |  |  |  |  |  | inactive | 
